Data taken from ChEMBL document CHEMBL4371052, “Diarylcarbonates are a new class of deubiquitinating enzyme inhibitor” (Bioorg Med Chem Lett, 2019).
Activity calls are given as the source filed them. The calls are words filed in the database; no cut-off is given here.

Columns and labels:
[1] = biological target: T1, Ubiquitin carboxyl-terminal hydrolase 8 (Homo sapiens) (UniProt P40818); test: Inhibition of USP8 in HEK293T cell lysates assessed as enzyme recovery at 250 uM using HA-tagged vinyl-sulfone as substrate preincubated for 40 mins followed by 10-fold dilution and subsequent substrate addition measured up to 2 hrs by Western blot analysis; type: subcellular; conditions: Lysate
T1 sequence (whole entry): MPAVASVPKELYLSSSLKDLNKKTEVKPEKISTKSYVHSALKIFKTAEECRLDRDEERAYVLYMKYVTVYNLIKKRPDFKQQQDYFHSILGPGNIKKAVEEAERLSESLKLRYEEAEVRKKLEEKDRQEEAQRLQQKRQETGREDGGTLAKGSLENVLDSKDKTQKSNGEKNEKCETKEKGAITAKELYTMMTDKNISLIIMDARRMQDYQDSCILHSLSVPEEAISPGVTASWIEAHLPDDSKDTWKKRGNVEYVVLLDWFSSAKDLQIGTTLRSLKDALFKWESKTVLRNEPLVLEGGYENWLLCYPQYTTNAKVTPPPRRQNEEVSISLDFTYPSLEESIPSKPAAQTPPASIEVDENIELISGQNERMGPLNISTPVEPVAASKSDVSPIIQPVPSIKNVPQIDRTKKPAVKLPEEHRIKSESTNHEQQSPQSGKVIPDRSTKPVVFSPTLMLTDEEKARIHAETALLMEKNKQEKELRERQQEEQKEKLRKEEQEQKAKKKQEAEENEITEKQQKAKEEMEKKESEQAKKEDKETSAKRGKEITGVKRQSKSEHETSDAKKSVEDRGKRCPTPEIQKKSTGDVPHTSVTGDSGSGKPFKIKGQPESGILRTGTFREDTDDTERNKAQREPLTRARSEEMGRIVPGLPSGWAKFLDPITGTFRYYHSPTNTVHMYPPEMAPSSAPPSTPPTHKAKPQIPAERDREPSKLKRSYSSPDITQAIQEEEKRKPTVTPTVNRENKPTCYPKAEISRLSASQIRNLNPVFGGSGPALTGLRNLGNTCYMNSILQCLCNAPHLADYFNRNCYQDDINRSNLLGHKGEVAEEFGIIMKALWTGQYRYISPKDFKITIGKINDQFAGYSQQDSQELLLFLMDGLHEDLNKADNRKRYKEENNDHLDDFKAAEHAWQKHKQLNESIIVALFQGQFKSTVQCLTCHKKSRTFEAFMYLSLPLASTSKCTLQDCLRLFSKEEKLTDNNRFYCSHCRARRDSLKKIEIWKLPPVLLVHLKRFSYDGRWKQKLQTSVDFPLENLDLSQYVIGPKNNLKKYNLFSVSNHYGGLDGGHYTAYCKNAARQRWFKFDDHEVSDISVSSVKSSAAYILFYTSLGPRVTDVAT

[2] = biological target: Ubiquitin carboxyl-terminal hydrolase 9X (Homo sapiens) (UniProt Q93008); test: Inhibition of USP9x in HEK293T cell lysates at 25 uM using HA-tagged vinyl-sulfone as substrate preincubated for 19 to 60 mins followed by substrate addition and measured after 19 to 25 mins by Western blot analysis; type: subcellular; conditions: Lysate
[3] = biological target: Ubiquitin carboxyl-terminal hydrolase isozyme L1 (Homo sapiens) (UniProt P09936); test: Inhibition of UCHL1 in HEK293T cell lysates at 25 uM using HA-tagged vinyl-sulfone as substrate measured after 2 to 30 mins by Western blot analysis; type: subcellular; conditions: Lysate
Procedure, shortened: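 HEK 293T lysate (1.5 mg/ml) given compound (25 μM) or DMSO at the same time as HA-Ub-VS (1.5 μM). Aliquots withdrawn over time were run on SDS-PAGE and immunoblotted for HA.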

[4] = biological target: Ubiquitin carboxyl-terminal hydrolase 7 (Homo sapiens) (UniProt Q93009); test: Inhibition of USP7 in human MCF7 cells assessed as accumulation of K48-Ub protein at 50 uM after 4 hrs by Western blot analysis; type: cell-based
Procedure, shortened: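 MCF7 cells exposed to 50 μM compound for 4 h. K48-linked ubiquitin chains were detected by immunoblot.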

[5] = biological target: Ubiquitin carboxyl-terminal hydrolase 9X (Homo sapiens) (UniProt Q93008); test: Inhibition of recombinant His6-tagged USP9x catalytic domain (unknown origin) assessed as association constant using Ub-AMC as substrate by fluorescence assay
Papain (Carica papaya) = biological target: T2, Papain (Carica papaya) (UniProt P00784); test: Inhibition of papaya papain at 100 uM using Z-Arg-AMC as substrate preincubated for 30 mins followed by substrate addition by fluorescence assay
T2 sequence (whole entry): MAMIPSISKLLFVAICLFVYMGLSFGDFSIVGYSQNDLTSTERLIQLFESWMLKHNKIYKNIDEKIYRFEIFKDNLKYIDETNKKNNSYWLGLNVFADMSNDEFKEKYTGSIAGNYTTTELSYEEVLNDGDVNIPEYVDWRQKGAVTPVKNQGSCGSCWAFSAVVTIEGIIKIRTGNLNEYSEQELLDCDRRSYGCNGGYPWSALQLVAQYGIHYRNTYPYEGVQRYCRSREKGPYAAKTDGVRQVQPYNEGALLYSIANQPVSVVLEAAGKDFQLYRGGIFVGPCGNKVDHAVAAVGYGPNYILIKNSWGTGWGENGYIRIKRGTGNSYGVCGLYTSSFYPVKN
Procedure, shortened: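 Enzyme (papain or ficin) preincubated 30 min with inhibitor at 100 μM, then Z-Arg-AMC substrate added at 300 μM; AMC release followed.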

Sequence of Ubiquitin carboxyl-terminal hydrolase 9X (Homo sapiens) (Q93008 whole entry, the tested form may be a part): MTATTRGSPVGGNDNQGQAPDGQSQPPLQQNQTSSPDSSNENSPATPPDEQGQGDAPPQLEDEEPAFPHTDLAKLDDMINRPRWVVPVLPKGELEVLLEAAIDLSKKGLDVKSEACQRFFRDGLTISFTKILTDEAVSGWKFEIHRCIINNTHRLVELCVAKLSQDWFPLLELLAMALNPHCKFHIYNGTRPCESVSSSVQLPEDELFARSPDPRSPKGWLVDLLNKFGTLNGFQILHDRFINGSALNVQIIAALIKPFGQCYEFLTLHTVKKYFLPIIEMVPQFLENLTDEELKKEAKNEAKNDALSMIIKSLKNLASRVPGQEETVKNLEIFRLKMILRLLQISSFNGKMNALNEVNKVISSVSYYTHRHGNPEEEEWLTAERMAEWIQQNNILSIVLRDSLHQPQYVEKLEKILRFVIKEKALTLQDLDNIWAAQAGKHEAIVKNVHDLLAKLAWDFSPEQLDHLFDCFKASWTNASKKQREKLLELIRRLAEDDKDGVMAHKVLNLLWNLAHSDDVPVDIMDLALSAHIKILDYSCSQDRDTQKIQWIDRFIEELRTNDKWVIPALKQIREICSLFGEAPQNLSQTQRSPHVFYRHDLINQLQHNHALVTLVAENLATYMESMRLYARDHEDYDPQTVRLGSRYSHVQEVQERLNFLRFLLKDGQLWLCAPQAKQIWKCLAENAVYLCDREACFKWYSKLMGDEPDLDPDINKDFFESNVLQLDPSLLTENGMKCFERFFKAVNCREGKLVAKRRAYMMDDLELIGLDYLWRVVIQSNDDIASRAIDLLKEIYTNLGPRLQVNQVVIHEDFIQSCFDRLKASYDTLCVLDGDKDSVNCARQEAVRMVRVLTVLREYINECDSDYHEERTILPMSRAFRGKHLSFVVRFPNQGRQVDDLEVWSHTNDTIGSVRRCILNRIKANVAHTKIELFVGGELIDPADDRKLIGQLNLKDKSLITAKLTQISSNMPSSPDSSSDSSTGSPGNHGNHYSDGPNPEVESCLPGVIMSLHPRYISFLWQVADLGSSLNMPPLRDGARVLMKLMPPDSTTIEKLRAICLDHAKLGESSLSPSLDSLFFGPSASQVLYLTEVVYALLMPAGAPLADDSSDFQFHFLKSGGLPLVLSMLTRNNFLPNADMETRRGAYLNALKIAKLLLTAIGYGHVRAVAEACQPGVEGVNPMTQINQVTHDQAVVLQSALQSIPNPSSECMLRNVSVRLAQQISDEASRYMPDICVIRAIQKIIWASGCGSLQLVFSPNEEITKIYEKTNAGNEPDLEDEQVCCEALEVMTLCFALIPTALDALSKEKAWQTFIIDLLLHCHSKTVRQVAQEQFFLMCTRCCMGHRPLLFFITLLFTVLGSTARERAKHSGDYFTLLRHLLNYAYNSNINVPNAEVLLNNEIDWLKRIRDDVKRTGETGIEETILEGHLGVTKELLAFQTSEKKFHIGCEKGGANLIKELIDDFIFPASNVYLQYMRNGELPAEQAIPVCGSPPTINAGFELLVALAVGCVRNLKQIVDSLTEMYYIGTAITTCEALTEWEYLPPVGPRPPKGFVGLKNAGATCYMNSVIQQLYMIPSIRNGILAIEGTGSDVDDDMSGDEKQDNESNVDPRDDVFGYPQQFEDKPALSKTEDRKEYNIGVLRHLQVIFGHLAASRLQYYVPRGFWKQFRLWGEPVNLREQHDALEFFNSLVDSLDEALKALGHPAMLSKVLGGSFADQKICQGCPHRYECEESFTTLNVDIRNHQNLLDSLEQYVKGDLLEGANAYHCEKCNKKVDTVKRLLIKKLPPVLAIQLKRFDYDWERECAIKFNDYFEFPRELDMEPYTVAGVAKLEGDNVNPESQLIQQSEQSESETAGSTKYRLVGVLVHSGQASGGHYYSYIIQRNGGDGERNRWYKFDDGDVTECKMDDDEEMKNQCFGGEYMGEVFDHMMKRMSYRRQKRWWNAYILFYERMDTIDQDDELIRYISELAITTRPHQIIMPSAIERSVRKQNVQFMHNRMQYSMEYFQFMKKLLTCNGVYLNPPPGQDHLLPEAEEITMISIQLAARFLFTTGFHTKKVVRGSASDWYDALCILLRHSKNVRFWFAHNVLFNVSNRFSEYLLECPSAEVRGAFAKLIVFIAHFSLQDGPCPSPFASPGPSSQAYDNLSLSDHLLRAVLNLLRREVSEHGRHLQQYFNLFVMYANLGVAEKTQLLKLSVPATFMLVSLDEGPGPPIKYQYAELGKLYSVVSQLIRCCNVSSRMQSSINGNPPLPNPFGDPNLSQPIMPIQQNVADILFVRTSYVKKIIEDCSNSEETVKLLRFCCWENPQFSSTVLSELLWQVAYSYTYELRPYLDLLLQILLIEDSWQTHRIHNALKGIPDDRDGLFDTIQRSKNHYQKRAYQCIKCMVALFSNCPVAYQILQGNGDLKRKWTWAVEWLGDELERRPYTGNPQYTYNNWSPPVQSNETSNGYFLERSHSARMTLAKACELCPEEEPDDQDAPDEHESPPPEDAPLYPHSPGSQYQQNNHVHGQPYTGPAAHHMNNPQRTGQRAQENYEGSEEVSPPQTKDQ
Sequence of Ubiquitin carboxyl-terminal hydrolase 7 (Homo sapiens) (Q93009 whole entry, looked up): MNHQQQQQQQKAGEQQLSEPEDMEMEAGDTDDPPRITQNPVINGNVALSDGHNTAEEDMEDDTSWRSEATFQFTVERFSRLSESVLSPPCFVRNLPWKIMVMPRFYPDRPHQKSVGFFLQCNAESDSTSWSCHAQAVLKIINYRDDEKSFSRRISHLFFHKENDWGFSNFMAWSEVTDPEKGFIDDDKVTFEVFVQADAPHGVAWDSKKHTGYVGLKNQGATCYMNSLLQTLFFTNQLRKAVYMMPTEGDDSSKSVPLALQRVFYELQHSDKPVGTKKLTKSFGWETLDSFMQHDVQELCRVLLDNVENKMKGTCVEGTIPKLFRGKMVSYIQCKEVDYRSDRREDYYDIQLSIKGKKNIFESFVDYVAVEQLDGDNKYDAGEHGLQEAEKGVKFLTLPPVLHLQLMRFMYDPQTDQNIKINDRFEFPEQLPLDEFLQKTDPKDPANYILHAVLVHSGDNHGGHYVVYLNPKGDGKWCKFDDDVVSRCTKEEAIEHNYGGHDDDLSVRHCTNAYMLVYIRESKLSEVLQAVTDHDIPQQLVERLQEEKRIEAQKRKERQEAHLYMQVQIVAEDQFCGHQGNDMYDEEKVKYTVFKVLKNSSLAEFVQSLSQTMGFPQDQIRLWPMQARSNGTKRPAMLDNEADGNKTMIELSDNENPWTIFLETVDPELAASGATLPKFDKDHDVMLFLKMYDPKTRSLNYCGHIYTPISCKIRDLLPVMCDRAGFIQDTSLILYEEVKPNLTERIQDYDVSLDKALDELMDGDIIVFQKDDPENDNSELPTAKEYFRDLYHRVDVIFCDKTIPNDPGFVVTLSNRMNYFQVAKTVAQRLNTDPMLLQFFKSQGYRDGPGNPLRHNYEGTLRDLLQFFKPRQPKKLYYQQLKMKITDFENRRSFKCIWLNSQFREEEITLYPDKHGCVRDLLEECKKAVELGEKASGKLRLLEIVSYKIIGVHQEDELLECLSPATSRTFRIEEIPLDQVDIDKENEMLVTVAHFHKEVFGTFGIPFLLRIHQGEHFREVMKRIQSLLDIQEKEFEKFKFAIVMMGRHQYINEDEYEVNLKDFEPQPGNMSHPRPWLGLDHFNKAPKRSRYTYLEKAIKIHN
Sequence of Ubiquitin carboxyl-terminal hydrolase isozyme L1 (Homo sapiens) (P09936 whole entry, looked up): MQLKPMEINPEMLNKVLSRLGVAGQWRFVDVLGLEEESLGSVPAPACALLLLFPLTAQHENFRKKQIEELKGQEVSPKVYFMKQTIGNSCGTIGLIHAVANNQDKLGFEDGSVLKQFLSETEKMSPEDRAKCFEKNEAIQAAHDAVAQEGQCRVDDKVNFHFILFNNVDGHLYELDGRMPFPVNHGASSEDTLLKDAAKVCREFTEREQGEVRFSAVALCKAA

- inhibition [1]: inactive
- inhibition [2]: Active
- inhibition [3]: inactive
- inhibition [4]: Active
- K [5]: 49 M⁻¹ s⁻¹
- inhibition (Papain (Carica papaya)): inactive
SMILES: NCc1ccc(OC(=O)Oc2ccc3ccccc3c2)cc1
